Test results: ChEMBL document CHEMBL4828721, “Substituted dienes prepared from betulinic acid - Synthesis, cytotoxicity, mechanism of action, and pharmacological parameters” (Eur J Med Chem, 2021)
Active and inactive are the calls of the source. No cut-off for these calls is given here.

Columns and labels:
[1] = tested on: CCRF-CEM; assay: Cytotoxicity against human CCRF-CEM cells assessed as reduction in cell viability measured after 72 hrs by MTS assay; type: functional, cell-based
[2] = Cytotoxicity against human HCT116 p53-null cells assessed as reduction in cell viability measured after 72 hrs by MTS assay; type: functional, cell-based
[3] = tested on: K562; assay: Cytotoxicity against human K562 cells assessed as reduction in cell viability measured after 72 hrs by MTS assay; type: functional, cell-based; conditions: K562, 72 h
[4] = tested on: CCRF-CEM; assay: Cell cycle arrest in human CCRF-CEM cells assessed as accumulation of cells at G0/G1 phase at IC50 measured after 24 hrs by propidium iodide staining based flow cytometry analysis (Rvb= 40.20%); type: functional
[5] = tested on: CCRF-CEM; assay: Cell cycle arrest in human CCRF-CEM cells assessed as accumulation of cells at G0/G1 phase at 5 times IC50 measured after 24 hrs by propidium iodide staining based flow cytometry analysis (Rvb= 40.20%); type: functional
[6] = tested on: CCRF-CEM; assay: Cell cycle arrest in human CCRF-CEM cells assessed as accumulation of cells at S phase at IC50 measured after 24 hrs by propidium iodide staining based flow cytometry analysis (Rvb= 38.17%); type: functional
[7] = tested on: CCRF-CEM; assay: Cell cycle arrest in human CCRF-CEM cells assessed as accumulation of cells at S phase at 5 times IC50 measured after 24 hrs by propidium iodide staining based flow cytometry analysis (Rvb= 38.17%); type: functional
[8] = tested on: CCRF-CEM; assay: Cell cycle arrest in human CCRF-CEM cells assessed as accumulation of cells at G2/M phase at 5 times IC50 measured after 24 hrs by propidium iodide staining based flow cytometry analysis (Rvb= 21.62%); type: functional
[9] = tested on: CCRF-CEM; assay: Induction of mitotic arrest in human CCRF-CEM cells assessed as phosphorylation of histone H3 at Ser10 at IC50 measured after 24 hrs by propidium iodide staining based flow cytometry analysis (Rvb= 1.72%); type: functional
[10] = tested on: CCRF-CEM; assay: Induction of mitotic arrest in human CCRF-CEM cells assessed as phosphorylation of histone H3 at Ser10 at 5 times IC50 measured after 24 hrs by propidium iodide staining based flow cytometry analysis (Rvb= 1.72%); type: functional
[11] = tested on: CCRF-CEM; assay: Inhibition of DNA synthesis in human CCRF-CEM cells at IC50 by BrdU incorporation assay (Rvb= 41.56%); type: functional; design: scale not given: the % may be the effect or the level left
[12] = tested on: CCRF-CEM; assay: Inhibition of RNA synthesis in human CCRF-CEM cells at IC50 by […] incorporation assay (Rvb= 36.54%); type: functional; design: scale not given: the % may be the effect or the level left
[13] = tested on: CCRF-CEM; assay: Inhibition of RNA synthesis in human CCRF-CEM cells at 5 times IC50 by […] incorporation assay (Rvb= 36.54%); type: functional; design: scale not given: the % may be the effect or the level left
[14] = tested on: CCRF-CEM; assay: Induction of apoptosis in human CCRF-CEM cells assessed as live cells at IC50 measured after 24 hrs by Annexin V-FITC/PI staining based flow cytometry analysis (Rvb= 96.7%); type: functional
[15] = tested on: CCRF-CEM; assay: Induction of apoptosis in human CCRF-CEM cells assessed as late apoptotic cells at IC50 measured after 24 hrs by Annexin V-FITC/PI staining based flow cytometry analysis (Rvb= 1.4%); type: functional
[16] = tested on: CCRF-CEM; assay: Induction of apoptosis in human CCRF-CEM cells assessed as activation of caspase 9 at 5 times IC50 measured after 24 hrs by western blot analysis; type: functional, cell-based
Outline: (§1)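 Protein (15 µg/lane) was resolved by 10% SDS-PAGE and transferred to nitrocellulose. Blocked in 5% milk/TBST, then probed overnight at 4 °C with primary antibodies (1:1000) and HRP secondaries. Detected by ECL, with β-actin as loading control.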

[17] = tested on: CCRF-CEM; assay: Induction of apoptosis in human CCRF-CEM cells assessed as induction of PARP cleavage at 5 times IC50 measured after 24 hrs by western blot analysis; type: functional, cell-based; outline: as §1
[18] = tested on: CCRF-CEM; assay: Induction of cell cycle arrest in human CCRF-CEM cells assessed as upregulation of p21 protein expression at 5 times IC50 measured after 24 hrs by western blot analysis; type: functional, cell-based; outline: as §1
[19] = Stability in human plasma assessed as parent compound remaining at 2 uM incubated for 30 mins by RF-MS analysis; type: ADME, cell-free; conditions: read-out: Stability
[20] = Stability in human plasma assessed as parent compound remaining at 2 uM incubated for 120 mins by RF-MS analysis; type: ADME, cell-free; conditions: read-out: Stability
[21] = Microsomal stability in human liver microsomes assessed as parent compound remaining at 2 uM in the presence of NADPH measured after 15 mins by RF-MS analysis; type: ADME, Microsome; conditions: read-out: Stability
Outline: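 Human liver microsomes incubated with compound in the presence of NADPH cofactor to assess phase I oxidation. Intrinsic clearance was derived from the decline of the parent compound.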

[22] = Apparent permeability of the compound in human Caco2 cells at pH 7.4 at 10 micromol/L measured after 2 hrs by RF-MS analysis; type: ADME, cell-based; conditions: Caco-2, pH 7.4, dose 10 µmol/L
Outline: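 Caco-2 and MDCK-MDR1 cells grown on polyester Transwell filters (0.4 and 1 µm pores) in DMEM pH 7.4 with 10% FBS; monolayer integrity checked by Lucifer Yellow rejection. Cells washed and pre-equilibrated 1 h in HBSS pH 7.4, then dosed with compound in HBSS pH 7.4. Incubation was 1 h for MDCK and 2 h for Caco-2. Samples lyophilized and quantified by RapidFire MS/MS with internal standard. Duplicates. Papp = (dQ/dt)/(C0·A).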

[23] = tested on: CCRF-CEM; assay: Induction of apoptosis in human CCRF-CEM cells assessed as dead cells at 5 times IC50 measured after 24 hrs by Annexin V-FITC/PI staining based flow cytometry analysis (Rvb= 0.3%); type: functional
Outline: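 They were washed in ice-cold PBS and incubated with Annexin V-FITC plus PI for 20 min at room temperature in the dark. Cells were then pelleted and resuspended in binding buffer (10 mmol/L HEPES/NaOH pH 7.4, 140 mmol/L NaCl, 2.5 mmol/L CaCl2). Read on a FACSAria II, ≥10,000 cells per sample.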

[24] = tested on: CCRF-CEM; assay: Induction of apoptosis in human CCRF-CEM cells assessed as downregulation of Bcl2 expression at 5 times IC50 measured after 24 hrs by western blot analysis; type: functional, cell-based; outline: as §1
[25] = tested on: CCRF-CEM; assay: Induction of apoptosis in human CCRF-CEM cells assessed as upregulation of BAX expression at 5 times IC50 measured after 24 hrs by western blot analysis relative to control; type: functional; outline: as §1

`C=C(/C=C/c1cccc(Cl)c1)[C@@H]1CC[C@]2(C(=O)O)CC[C@]3(C)[C@H](CC[C@@H]4[C@@]5(C)CC[C@H](O)C(C)(C)[C@@H]5CC[C@]43C)[C@@H]12` gave an IC50 [1] of 3.2 µM, an IC50 [2] of 15.2 µM and an IC50 [3] of 27.7 µM. The Activity [4] was 42.87%, the Activity [5] was 49.79% and the Activity [6] was 42.75%. For the same molecule, the Activity [7] was 37.93%, the Activity [8] was 12.28% and the Activity [9] was 1.5%. The Activity [10] was 1.52%, the Activity [11] was 35.56% and the Activity [12] was 18.97%. For the same molecule, the Activity [13] was 11.37%, the Activity [14] was 91.9% and the Activity [15] was 4.6%. For the same molecule, the Activity [16] was “Active”, the Activity [17] was “Active” and the Activity [18] was “Active”. It also gave a remaining at 0.5 h, 2 µM [19] of 87.9%, a remaining at 2 h, 2 µM [20] of 77.7% and a remaining at 0.25 h, 2 µM [21] of 90.1%. It also gave a Papp at 2 h, 10 µM [22] of 17.5 ×10⁻⁶ cm/s.
Molecule `C=C(/C=C/c1ccc([N+](=O)[O-])cc1)[C@@H]1CC[C@]2(C(=O)O)CC[C@]3(C)[C@H](CC[C@@H]4[C@@]5(C)CC[C@H](O)C(C)(C)[C@@H]5CC[C@]43C)[C@@H]12` has an IC50 [1] of 3.6 µM, an IC50 [2] of 15.7 µM and an IC50 [3] of 11.5 µM. It also gave an Activity [4] of 48.4%, an Activity [5] of 29.57% and an Activity [6] of 28.44%. For the same molecule, the Activity [7] was 57.61%, the Activity [8] was 12.81% and the Activity [9] was 2.9%. It also gave an Activity [10] of 0.93%, an Activity [11] of 43.17% and an Activity [12] of 34.98%. For the same molecule, the Activity [13] was 4.07%, the Activity [14] was 90.9% and the Activity [15] was 4.9%. For the same molecule, the Activity [23] was 1.9%, the Activity [16] was “Active” and the Activity [17] was “Active”. For the same molecule, the Activity [24] was “Active”, the Activity [25] was 20% and the Activity [18] was “Active”. The remaining at 0.5 h, 2 µM [19] was 79.1%, the remaining at 2 h, 2 µM [20] was 71.5% and the remaining at 0.25 h, 2 µM [21] was 93.2%. For the same molecule, the Papp at 2 h, 10 µM [22] was 0.96 ×10⁻⁶ cm/s.
